Screens deposited in PubChem by several laboratories.
CHOP UPR activ = apoptotic UPR (CHOP) activation; CHO-CHOP luciferase reporter, luminescence; percent of tunicamycin response over DMSO baseline; activation, % at 10 µM; hit rate 0.34% among 330,000; AID 449763;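 active = at 10 µM dose, activation of 40% or more, normalized to positive control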;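 also: 100% = tunicamycin at 10 µg/mL and 0% = DMSO alone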
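Dosing – one dose, 10 µM in 0.5% DMSO · System – CHO-CHOP cells, stable luciferase reporter of PERK-eIF2a-CHOP signalling · Input – 500 cells/well · Control set – tunicamycin 10 µg/mL final as positive, DMSO-only wells as negative · Timing – 6 h compound treatment, 37 °C · Measure – % activation vs tunicamycin · Technique – luminescence read with Steady-Glo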
MPTP block = inhibitors of mitochondrial permeability transition pore; hit rate 1.4% among 360,000; isolated mouse mitochondria, Ca2+ swelling absorbance, 30 min; AID 602449; inhibition, % at 10 µM;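 active = inhibition of 50% or more, scaled per plate between neutral and stimulator controls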;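 also: 0% = DMSO wells given calcium and 100% = 1 mM EGTA wells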
aDG glyco act = increases alpha dystroglycan glycosylation. Pro5-aDG cells, alpha-DG glycosylation AlphaScreen (IIH6); 0% Pro5, 100% B10-LARGE cell signal. activation, % at 10 µM. hit rate 0.22% among 360,000;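 active = activation of at least 8% versus controls, or a plate z-score of at least 8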;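 also: Pro5 are CHO cells carrying HIG-tagged alpha-DG that lacks glycosylation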
UPR XBP1 act = adaptive UPR (XBP1) activation; CHO-XBP1 luciferase reporter, IRE1-XBP1 UPR activation, luminescence; percent of tunicamycin response, DMSO as zero; activation, % at 20 µM; hit rate 0.33% among 330,000; AID 463104;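 active = versus positive control, 20 µM dose yields 30% or more activation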;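 also: 100% = tunicamycin at 10 µg/mL and 0% = DMSO only wells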
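Assay system: CHO-XBP1 luciferase reporter cells; Schedule: 6 h treatment, 37 °C; Detection: glow luminescence from Steady-Glo reagent; Benchmarks: high control tunicamycin 10 µg/mL final, low control DMSO vehicle only.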
CHOP inh = blocks CHOP induction under ER stress; CHO-K1 CHOP-promoter luciferase, tunicamycin-induced, 15-18 h; inhibition, % at 10 µM; hit rate 3.8% among 220,000; AID 2732;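 active = compounds that reduced the stress-induced luciferase reporter signal by more than about 70% of percent inhibition, limit read from the data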;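 also: 0% = tunicamycin plus vehicle and 100% = wells without tunicamycin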
GRIN3A LBD mod = NR3A (human) ligand-binding domain modulation; NR3A LBD differential scanning fluorimetry, Tm shift; 0% = protein alone, 100% = glycine-bound protein; Tm shift relative to glycine control, % at 25 µM; hit rate 2.5% among 340,000;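 active = melting temperature shift of at least 10% of the positive control shift, at one fixed dose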
* marks the source's active call; other numbers are inactive results; x = no result shown. Sampled rows, rich in hits. Any-hit rate of the full collection: about 5.6%.

SMILES	CHOP UPR activ	MPTP block	aDG glyco act	UPR XBP1 act	CHOP inh	GRIN3A LBD mod
O=C(N/N=C/c1c[nH]c2ccccc12)c1ccc(O)c(O)c1	-2.5	1.2	-0.1	-0.9	x	28.5*
O=CN(/C=C1\Sc2ccccc2C1=O)Cc1ccccc1	4.6	2.8	0.0	0.5	14.7	22.2*
COc1ccc(NC(=S)NNC(=O)COc2ccc(Cl)cc2Cl)cc1	-1.2	4.2	0.1	-0.6	-0.6	-3.8
COc1ccc(NC(=O)CCCNC(=O)c2ccc(Cl)cc2)cc1S(=O)(=O)N1CCCCC1	x	-0.4	0.2	x	x	12.0*
CC(C)(C)c1ccc(C(=O)Nc2ccc(NC(=O)c3ccco3)cc2)cc1	3.7	-0.4	0.8	3.9	72.8*	5.7
COc1ccc(Cl)cc1-c1nc(-c2ccc(NC(=O)c3ccncc3)cc2)no1	-1.4	-2.4	0.0	0.3	x	26.0*
Cc1ccc(-c2nc(CS(=O)(=O)CC(=O)N3CCc4ccccc4C3)c(C)o2)cc1	-1.2	1.0	0.1	-1.2	72.4*	-2.1
O=C(/C=C/c1ccccc1)NC(=S)Nc1ccccc1C(=O)NC1CCCCC1	-2.9	4.6	0.1	-4.9	44.7	25.3*
Cc1cccc(-c2nnc(SCC(=O)N3CCOCC3)o2)c1	4.9	0.9	0.0	-1.6	x	2.3
CC1=NN(c2ccccc2)C(=O)/C1=C/c1ccc(-c2ccc(C)c(C(=O)O)c2)o1	-0.8	x	x	-1.7	x	10.5*
COc1cccc(OCc2cc(C(=O)N(Cc3ccccc3)CC3CC3)no2)c1	1.7	0.6	0.0	3.8	x	-0.7
COc1cccc(COC(=O)Cc2ccc(S(=O)(=O)N3CCOCC3)s2)c1OC	2.2	-0.7	0.1	-1.5	x	0.2
CCN1C(=O)C(O)(CC(=O)/C=C/C=C/c2ccccc2)c2ccccc21 (centres undefined)	1.5	0.3	0.3	-0.8	-15.4	2.5
CCOc1ccccc1NC(=O)CCS(=O)(=O)c1ccc2c(c1)CCN2C(C)=O	1.3	-1.3	-0.2	-2.8	x	0.0
O=C(OCc1ccc(F)cc1)c1ccc2c(c1)-c1ccccc1C2=O	4.2	-3.6	-0.3	0.3	46.0	0.1
CCN(CC)c1ccc2c(Cl)cc(=O)oc2c1	4.5	x	x	0.1	93.8*	0.8
COc1ccc(CNC(=O)COC(=O)c2ccc(Br)cc2)cc1	5.8	1.2	0.2	2.0	27.6	0.4
CCCCc1nnc2c(N(C)S(=O)(=O)c3ccccc3)nc3ccccc3n12	-1.1	1.2	0.4	-0.6	-2.1	1.3
CC(C)(C)c1ccc(NC(=O)COC(=O)C2(C)CC2(Cl)Cl)cc1 (centres undefined)	6.3	8.7	1.5	5.2	70.2*	-17.1
O=C(COC(=O)c1ccccc1Nc1ccccc1)Nc1ccccc1	-0.7	3.9	0.2	-0.1	78.0*	0.4
CCOc1ccc(N=Cc2ccccc2O)cc1	x	-1.0	0.0	x	x	-386.2
c1cc2c(cc1C1=NNC(=NC3CC3)SC1)OCCO2	-9.9	0.8	2.4	-15.5	98.0*	2.5
O=C(CC(O)c1ccccc1)Nc1ccccn1 (centres undefined)	x	-3.2	-0.2	x	x	-0.2
COc1cccc(C(=O)Nc2cc(C(=O)NCc3ccc(C)cc3)ccc2N2CCC3(CC2)CC(c2cccc(Br)c2)=NO3)c1	13.0	1.1	0.1	-0.5	x	-0.6
CCCCC(CC)COC1(c2ccccc2)OC(=O)c2ccccc21 (centres undefined)	0.0	2.9	0.2	-1.8	5.2	-0.5
SMILES	CHOP UPR activ	MPTP block	aDG glyco act	UPR XBP1 act	CHOP inh	GRIN3A LBD mod
CCN(CC)C(=O)Cn1cc([N+](=O)[O-])cc1[N+](=O)[O-]	x	-1.7	0.1	x	x	-0.5
CCCCc1ccc(/C=C2/C(=O)ON=C2c2ccccc2)s1	x	0.4	1.2	x	34.0	-5.2
CCc1cccc2c(SCC(=O)NCC3CCCO3)nc(-c3ccc(F)cc3)nc12 (centres undefined)	2.3	1.2	0.2	-0.3	78.8*	-0.4
Cc1cc(C)n(-c2ccc(Cl)c(C(=O)O)c2)n1	0.3	-3.5	-0.1	-1.3	-1.7	2.5
CC(C)(C)OC(=O)[C@H](Cc1ccccc1)NC(=O)c1nc[nH]c1C(=O)N[C@@H](Cc1ccccc1)C(=O)OC(C)(C)C	2.1	-0.4	-0.3	18.5	31.2	-25.2
CCC1CCCCN1S(=O)(=O)c1ccc2c(c1)CCN2C(=O)C1CCC1 (centres undefined)	0.4	0.1	1.9	-3.5	17.9	0.0
COc1ccc(C(=O)Nc2ccc(S(=O)(=O)NC(C)=O)cc2)cc1[N+](=O)[O-]	2.0	-0.9	0.0	-1.9	39.2	-2.0
CN=c1scc(-c2c[nH]c3ccccc23)n1C	1.2	0.3	-0.2	-5.8	9.5	0.0
Cc1nc(NC(=O)Nc2ccc(Cl)cc2)sc1C	2.3	5.5	-0.1	-2.5	-29.8	12.1*
Cc1ccc(CCNC(=O)C2CC(c3cc(C(F)(F)F)cc(C(F)(F)F)c3)=NO2)cc1 (centres undefined)	-1.6	0.1	0.0	2.9	76.2*	-3.7
COc1ccccc1N(C(=O)c1snc(C(N)=O)c1N)C(C(=O)NC1CCCC1)c1ccc2ncccc2c1 (centres undefined)	2.0	-1.7	0.0	-5.0	x	-4.2
CC1OC(C(C)(C)C)Cc2[nH][nH]c(=O)c21 (centres undefined)	x	-0.9	-0.3	x	x	x
COc1ccc(C(=O)C2CCCN(Cc3c(F)ccc(F)c3F)C2)c(OC)c1 (centres undefined)	-0.8	0.2	-0.2	-3.9	x	3.0
FC(F)(F)c1cc(-c2cccs2)nc2nc(N3CCOCC3)sc12	1.1	-3.0	-0.2	3.7	93.9*	0.4
CC(OC(=O)CN1C(=O)NC2(CCCC2)C1=O)C(=O)Nc1cccc(Cl)c1 (centres undefined)	1.2	-0.2	-0.5	-4.4	x	1.6
COc1cccc(-c2nc(-c3ccc(NC(=O)c4ccncc4)cc3)no2)c1	1.1	39.1	1.0	1.7	30.0	24.3*
O=C(c1ccc2ccccc2c1)N1CCN(c2ccc(C(F)(F)F)cn2)CC1	-1.2	2.4	-0.1	-0.1	88.7*	0.8
O=S(=O)(c1ccc(F)cc1)N1CCC2(CC1)OCCN2S(=O)(=O)c1cccs1	-0.5	-0.7	0.2	-0.9	x	-1.7
Cc1cc(NS(=O)(=O)c2ccc(NC(=O)c3oc4ccccc4c3C)cc2)no1	-0.2	-1.2	0.1	0.4	13.4	13.6*
CCc1ccc(NS(=O)(=O)c2ccc3[nH]cc(C(=O)N4CCCCC4)c(=O)c3c2)cc1	0.2	-0.6	0.1	-1.8	36.9	-2.4
C[C@H](CO)N1C[C@H](C)[C@@H](CN(C)Cc2ccc(Oc3ccccc3)cc2)Oc2cc(Br)ccc2S1(=O)=O	x	-0.7	0.1	x	x	x
CCC(=O)Oc1ccc(C(=O)Nc2ccc3c(c2)C(=O)N(C2CCCCC2)C3=O)cc1	0.7	3.8	1.5	5.8	70.7*	-3.5
Cc1ccc(-c2noc(CN(C(=O)c3cccc(Br)c3)C(C)C)n2)cc1	0.3	0.7	0.0	-3.9	71.4*	-1.4
